According to ChEMBL document CHEMBL1146590, “Cytotoxic sesquiterpene lactones from the root of Saussurea lappa” (2003):
≈ marks a conversion by molar mass, not a printed value. Calls of active or inactive are those of the source. The calls are words filed in the database; no cut-off is given here.

How the values were obtained:
Enterococcus = experiment: Antibacterial activity against vancomycin-resistant Enterococcus CKU-17; type: functional
Enterococcus faecalis = experiment: Antibacterial activity against Enterococcus faecalis; type: functional
HepG2 = experiment: Cytotoxicity against human HepG2 cells after 48 hrs by MTT assay; type: functional; settings: for CC50: HepG2, 48 h, read-out: CD50 (the source's name)
HeLa = experiment: Cytotoxicity against human HeLa cells after 48 hrs by MTT assay; type: functional; settings: read-out: CD50 (the source's name)
OVCAR-3 [1] = experiment: Cytotoxicity against human OVCAR-3 cells after 48 hrs by MTT assay; type: functional; settings: for CC50: OVCAR-3, 48 h, read-out: CD50 (the source's name)
Outline: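 OVCAR-3 cells were exposed to a range of concentrations for 48 h, and viability was read by MTT colorimetric assay. CD50 was determined by the MTT method. Data are reported as mean ± SD (n = 4).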

Escherichia coli = experiment: Antibacterial activity against Escherichia coli; type: functional
Staphylococcus aureus [2] = experiment: Antibacterial activity against methicillin-resistant Staphylococcus aureus; type: functional
Staphylococcus aureus [3] = experiment: Antibacterial activity against Staphylococcus aureus; type: functional
OVCAR-3 [4] = experiment: Cytotoxicity against human OVCAR-3 cells assessed as half cell death at CD50 after 24 hrs by MTT assay; type: functional, cell-based
Outline: (§1)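 OVCAR-3 cells were seeded at 5 × 10^3 per well and grown 24 h. […] Compound was washed out, fresh medium was added, and cells were incubated a further 48 h at 37 °C. Viable cells were read by MTT at OD 570 nm as % of control, mean ± SD (n = 4).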

OVCAR-3 (Homo sapiens) = experiment: Cytotoxicity against human OVCAR-3 cells after 48 hrs by MTT assay
OVCAR-3 [5] = experiment: Cytotoxicity against human OVCAR-3 cells assessed as half cell death at 2 times CD50 after 6 hrs by MTT assay; type: functional, cell-based; outline: as §1
OVCAR-3 [6] = experiment: Cytotoxicity against human OVCAR-3 cells assessed as half cell death at 4 times CD50 up to 2 hrs by MTT assay; type: functional, cell-based; outline: as §1

| Compound | MIC (Enterococcus) [µg/mL] | MIC (Enterococcus faecalis) [µg/mL] | CC50 (HepG2) [µg/mL] | CC50 (HeLa) [µg/mL] | CC50 (OVCAR-3 [1]) [µg/mL] | MIC (Escherichia coli) [µg/mL] | MIC (Staphylococcus aureus [2]) [µg/mL] | MIC (Staphylococcus aureus [3]) [µg/mL] | Activity (OVCAR-3 [4]) | Activity (HepG2) | Activity (OVCAR-3 (Homo sapiens)) | Activity (OVCAR-3 [5]) | Activity (OVCAR-3 [1]) | Activity (OVCAR-3 [6]) |
| --- | --- | --- | --- | --- | --- | --- | --- | --- | --- | --- | --- | --- | --- | --- |
| O=C(N[C@H](CO)[C@H](O)c1ccc([N+](=O)[O-])cc1)C(Cl)Cl [CHLORAMPHENICOL] | 6.25 (≈ 19.3 µM) | 6.25 (≈ 19.3 µM) | – | – | – | – | – | – | – | – | – | – | – | – |
| C=C1[C@@H]2[C@H]3OC(=O)C(=C)[C@@H]3CCC(=C)[C@@H]2C[C@@H]1O [ZALUZANIN C] | – | – | 34 (≈ 138 µM) | 22 (≈ 89.3 µM) | 15 (≈ 60.9 µM) | – | – | – | – | – | – | – | – | – |
| C=C1[C@@H]2[C@H]3OC(=O)[C@@H](C)[C@@H]3CCC(=C)[C@@H]2C[C@H]1O | – | – | 75 (≈ 302 µM) | 65 (≈ 262 µM) | 65 (≈ 262 µM) | – | – | – | – | – | – | – | – | – |
| C=C(CO)[C@@H]1CC[C@@]2(C)CCC[C@@](C)(O)[C@@H]2C1 [ILICIC ALCOHOL] | – | – | > 100 | > 100 | > 100 | – | – | – | – | – | – | – | – | – |
| C=C1CC[C@@H](O)[C@]2(C)CC[C@H]3C(=C)C(=O)O[C@@H]3[C@@H]12 [REYNOSIN] | > 800 | > 800 | 11 (≈ 44.3 µM) | 7.5 (≈ 30.2 µM) | 7.5 (≈ 30.2 µM) | > 800 | > 800 | 800 (≈ 3220 µM) | – | – | – | – | – | – |
| C=C1C(=O)O[C@@H]2[C@H]3C(C)=CC[C@@H](O)[C@]3(C)CC[C@@H]12 [SANTAMARIN] | > 800 | > 800 | 7.5 (≈ 30.2 µM) | 10 (≈ 40.3 µM) | 10 (≈ 40.3 µM) | > 800 | 800 (≈ 3220 µM) | 800 (≈ 3220 µM) | – | – | – | – | – | – |
| C[C@@H]1C(=O)O[C@H]2[C@H]1CC[C@@]1(C)[C@H](O)CC[C@@](C)(O)[C@H]21 [COLARTIN] | > 800 | > 800 | > 100 | 100 (≈ 373 µM) | 100 (≈ 373 µM) | > 800 | – | > 800 | – | – | – | – | – | – |
| C=C1CC[C@H]2C(=C)CC[C@@H]3[C@H](OC(=O)[C@@]3(O)C[C@]3(C)CCC(=O)[C@]4(C)CC[C@H]5C(=C)C(=O)O[C@@H]5[C@@H]34)[C@@H]12 [LAPPADILACTONE] | – | – | 2.4 (≈ 4.85 µM) | 1.8 (≈ 3.64 µM) | 2.5 (≈ 5.05 µM) | – | – | – | Active | Dose-dependent effect | Dose-dependent effect | Active | Dose-dependent effect | Active |
| C=C1CC[C@@H](O)[C@]2(C)CC[C@@H](C(=C)C(=O)OCC)[C@H](O)[C@@H]12 | – | – | 50 (≈ 170 µM) | 75 (≈ 255 µM) | 75 (≈ 255 µM) | – | – | – | – | – | – | – | – | – |
| CN[C@H](CC(C)C)C(=O)N[C@H]1C(=O)N[C@@H](CC(N)=O)C(=O)N[C@H]2C(=O)N[C@H]3C(=O)N[C@H](C(=O)N[C@H](C(=O)O)c4cc(O)cc(O)c4-c4cc3ccc4O)[C@H](O)c3ccc(c(Cl)c3)Oc3cc2cc(c3O[C@@H]2O[C@H](CO)[C@@H](O)[C@H](O)[C@H]2O[C@H]2C[C@](C)(N)[C@H](O)[C@H](C)O2)Oc2ccc(cc2Cl)[C@H]1O [VANCOMYCIN] | > 100 | 3.13 (≈ 2.16 µM) | – | – | – | – | 1.56 (≈ 1.08 µM) | 1.56 (≈ 1.08 µM) | – | – | – | – | – | – |
| C=C1[C@@H]2[C@H]3OC(=O)C(=C)[C@@H]3CCC(=C)[C@@H]2C[C@H]1O [ISOZALUZANIN C] | – | – | 15 (≈ 60.9 µM) | 13.5 (≈ 54.8 µM) | 7.5 (≈ 30.4 µM) | – | – | – | – | – | – | – | – | – |
| C=C1C(=O)O[C@@H]2/C=C(\C)CC/C=C(\C)CC[C@@H]12 [COSTUNOLIDE] | 400 (≈ 1720 µM) | 400 (≈ 1720 µM) | 1.6 (≈ 6.89 µM) | 2 (≈ 8.61 µM) | 2 (≈ 8.61 µM) | > 800 | 200 (≈ 861 µM) | 100 (≈ 430 µM) | – | Dose-dependent effect | Dose-dependent effect | – | Dose-dependent effect | – |
| GENTAMICIN | – | – | – | – | – | 3.13 | > 100 | 0.78 | – | – | – | – | – | – |
| C=C1C(=O)O[C@@H]2[C@@H]3[C@](C)(CCC[C@@]3(C)O)CC[C@@H]12 [ARBUSCULIN A] | – | – | 10 (≈ 39.9 µM) | 7.5 (≈ 30 µM) | 7.5 (≈ 30 µM) | – | – | – | – | – | – | – | – | – |
| C=C1CC[C@H]2C(=C)CC[C@@H]3[C@H](OC(=O)[C@@]3(O)CC(C)=O)[C@@H]12 [LAPPALONE] | – | – | > 100 | > 100 | > 100 | – | – | – | – | – | – | – | – | – |
| C=C1CC[C@H]2C(=C)CC[C@H]3C(=C)C(=O)O[C@@H]3[C@@H]12 [DEHYDROCOSTUSLACTONE] | > 800 | > 800 | 3.5 (≈ 15.2 µM) | 3.5 (≈ 15.2 µM) | 2.5 (≈ 10.9 µM) | > 800 | 800 (≈ 3470 µM) | 400 (≈ 1740 µM) | – | Dose-dependent effect | Dose-dependent effect | – | Dose-dependent effect | – |
| C=C1CC[C@@H](O)[C@]2(C)CC[C@@H]3[C@H](OC(=O)[C@H]3C)[C@@H]12 | – | – | > 100 | > 100 | 95 (≈ 379 µM) | – | – | – | – | – | – | – | – | – |
